Source: ChEMBL document CHEMBL1138526, “Design, synthesis, and biological activity of boronic acid-based histone deacetylase inhibitors” (J Med Chem, 2009)

What was measured:
[1] = target: Histone deacetylase; assay: Inhibition of HDAC in human HeLa cell nuclear extracts by fluorimetry; type: cell-based
[2] = target: T1, Histone deacetylase (Homo sapiens) (UniProt Q13547+O15379+Q9UBN7+Q92769+Q9UQL6+Q8WUI4+Q9BY41+Q96DB2+P56524+Q9UKV0+Q969S8); assay: Inhibition of HDAC in human HeLa cell nuclear extracts at 100 uM by fluorimetry; type: cell-free
[3] = target: T2, Histone deacetylase 1 (Homo sapiens, UniProt Q13547); assay: Inhibition of human recombinant HDAC1 by fluorimetry
T2 sequence (Q13547 whole entry): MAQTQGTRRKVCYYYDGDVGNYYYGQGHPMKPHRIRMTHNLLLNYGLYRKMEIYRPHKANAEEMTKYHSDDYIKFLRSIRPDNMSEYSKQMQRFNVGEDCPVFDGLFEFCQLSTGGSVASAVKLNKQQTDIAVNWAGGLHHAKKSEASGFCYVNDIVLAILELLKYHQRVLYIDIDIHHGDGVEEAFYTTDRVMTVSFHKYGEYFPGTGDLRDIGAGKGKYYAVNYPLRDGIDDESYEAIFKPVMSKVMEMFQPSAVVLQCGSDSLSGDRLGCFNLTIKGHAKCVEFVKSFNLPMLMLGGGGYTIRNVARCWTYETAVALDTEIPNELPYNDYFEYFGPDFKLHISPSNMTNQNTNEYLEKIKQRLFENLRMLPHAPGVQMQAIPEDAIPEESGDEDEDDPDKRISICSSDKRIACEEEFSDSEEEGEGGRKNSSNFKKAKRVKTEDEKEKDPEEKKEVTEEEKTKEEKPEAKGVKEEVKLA

[4] = target: Histone deacetylase 2 (Homo sapiens, UniProt Q92769); assay: Inhibition of human recombinant HDAC2 by fluorimetry
Histone deacetylase 2, sequence (Q92769 whole entry): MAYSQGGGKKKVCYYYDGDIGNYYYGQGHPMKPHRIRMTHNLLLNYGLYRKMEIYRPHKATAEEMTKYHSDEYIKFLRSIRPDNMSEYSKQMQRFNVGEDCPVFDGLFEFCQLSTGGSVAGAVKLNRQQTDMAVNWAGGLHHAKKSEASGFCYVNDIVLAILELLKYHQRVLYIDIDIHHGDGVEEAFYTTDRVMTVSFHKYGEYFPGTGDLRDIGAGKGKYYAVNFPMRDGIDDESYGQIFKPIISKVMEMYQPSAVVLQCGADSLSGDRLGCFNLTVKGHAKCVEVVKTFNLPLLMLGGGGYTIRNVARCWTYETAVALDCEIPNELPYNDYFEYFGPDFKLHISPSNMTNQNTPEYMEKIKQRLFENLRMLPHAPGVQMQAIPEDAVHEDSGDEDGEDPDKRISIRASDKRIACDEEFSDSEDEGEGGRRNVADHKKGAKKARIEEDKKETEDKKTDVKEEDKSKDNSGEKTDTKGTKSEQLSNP

[5] = target: T3, Histone deacetylase 8 (Homo sapiens, UniProt Q9BY41); assay: Inhibition of human recombinant HDAC8 by fluorimetry
T3 sequence (Q9BY41 whole entry): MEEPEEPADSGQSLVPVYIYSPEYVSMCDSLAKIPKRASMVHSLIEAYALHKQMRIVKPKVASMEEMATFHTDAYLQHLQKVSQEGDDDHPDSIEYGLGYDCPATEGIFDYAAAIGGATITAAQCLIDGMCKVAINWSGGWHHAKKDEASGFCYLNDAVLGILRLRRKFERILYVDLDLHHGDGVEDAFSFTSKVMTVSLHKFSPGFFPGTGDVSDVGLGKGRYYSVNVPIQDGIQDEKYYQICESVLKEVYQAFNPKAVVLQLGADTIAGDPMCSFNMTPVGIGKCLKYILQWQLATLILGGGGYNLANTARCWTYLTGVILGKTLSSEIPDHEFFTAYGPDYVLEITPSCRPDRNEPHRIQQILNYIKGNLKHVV

[6] = target: T4, Protein deacetylase HDAC6 (Homo sapiens, UniProt Q9UBN7); assay: Inhibition of human recombinant HDAC6 by fluorimetry
T4 sequence (Q9UBN7 whole entry): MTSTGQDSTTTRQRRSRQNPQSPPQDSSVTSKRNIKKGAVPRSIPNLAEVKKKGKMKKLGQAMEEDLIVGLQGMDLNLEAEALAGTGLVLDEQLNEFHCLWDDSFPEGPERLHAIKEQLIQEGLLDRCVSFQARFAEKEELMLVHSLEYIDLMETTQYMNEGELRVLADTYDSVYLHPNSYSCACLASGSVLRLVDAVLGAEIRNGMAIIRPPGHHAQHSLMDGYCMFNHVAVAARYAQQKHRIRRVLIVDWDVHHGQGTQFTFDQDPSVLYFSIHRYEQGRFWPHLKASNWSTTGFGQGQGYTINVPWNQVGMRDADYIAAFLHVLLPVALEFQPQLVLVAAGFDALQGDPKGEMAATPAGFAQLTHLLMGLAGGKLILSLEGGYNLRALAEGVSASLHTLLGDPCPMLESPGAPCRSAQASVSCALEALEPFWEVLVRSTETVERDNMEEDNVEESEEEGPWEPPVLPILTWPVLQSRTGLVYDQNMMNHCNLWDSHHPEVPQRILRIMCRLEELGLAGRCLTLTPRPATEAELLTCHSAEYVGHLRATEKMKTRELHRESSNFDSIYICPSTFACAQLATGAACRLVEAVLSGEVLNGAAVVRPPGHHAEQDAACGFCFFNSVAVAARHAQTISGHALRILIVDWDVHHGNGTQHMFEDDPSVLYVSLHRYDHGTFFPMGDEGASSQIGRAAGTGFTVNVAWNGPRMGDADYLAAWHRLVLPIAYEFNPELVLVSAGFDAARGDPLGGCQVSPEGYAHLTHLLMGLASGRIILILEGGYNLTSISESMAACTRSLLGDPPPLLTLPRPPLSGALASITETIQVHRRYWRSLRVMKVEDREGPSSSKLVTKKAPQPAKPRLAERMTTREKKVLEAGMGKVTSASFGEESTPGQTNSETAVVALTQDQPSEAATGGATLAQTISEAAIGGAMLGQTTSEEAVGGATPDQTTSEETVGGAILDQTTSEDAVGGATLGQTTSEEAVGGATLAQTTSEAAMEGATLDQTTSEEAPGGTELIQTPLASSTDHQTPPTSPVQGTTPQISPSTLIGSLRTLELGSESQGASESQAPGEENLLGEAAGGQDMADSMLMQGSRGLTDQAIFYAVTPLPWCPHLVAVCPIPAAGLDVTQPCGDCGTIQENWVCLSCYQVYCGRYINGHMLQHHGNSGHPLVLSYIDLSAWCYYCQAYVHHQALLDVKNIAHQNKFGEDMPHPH

[7] = test system: MKN-45; assay: cells; type: functional; conditions: Homo sapiens, MKN-45, 48 h
[8] = Ratio of GI50 for human MKN45 cells to IC50 for HDAC in human HeLa cells
[9] = Ratio of GI50 for human MKN45 cells to IC50 for human recombinant HDAC1; set-up: species or system MKN-45
[10] = Ratio of GI50 for human MKN45 cells to IC50 for human recombinant HDAC2; set-up: species or system MKN-45
[11] = cells; type: functional; conditions: Homo sapiens, HBC5, 48 h
[12] = test system: SNB-78; assay: cells; type: functional; conditions: Homo sapiens, SNB-78, 48 h
[13] = test system: HCT-116; assay: cells; type: functional; conditions: Homo sapiens, HCT-116, 48 h
[14] = test system: DMS-114; assay: Growth inhibition of human DMS114 cells after 48 hrs by sulforhodamine B assay; type: functional
Outline: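 GI50 read from growth inhibition of DMS114 lung cancer cells, one line in a nine-line human cancer panel; each value is the mean of two separate experiments.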

[15] = test system: LOX IMVI; assay: cells; type: functional; conditions: Homo sapiens, 48 h
[16] = test system: SK-OV-3; assay: cells; type: functional; conditions: Homo sapiens, SK-OV-3, 48 h
[17] = cells; type: functional; conditions: Homo sapiens, RXF 631, 48 h
[18] = test system: PC-3; assay: cells; type: functional; conditions: Homo sapiens, PC-3, 48 h
[19] = target: T1, Histone deacetylase (Homo sapiens); assay: Inhibition of HDAC in human HCT116 cells assessed as induction of histone H4 acetylation after 8 hrs by Western blot analysis; type: cell-based; conditions: HCT-116
[20] = target: T5, Protein deacetylase HDAC6 (Homo sapiens) (UniProt Q9UBN7); assay: Inhibition of HDAC6 in human HCT116 cells assessed as induction of alpha tubulin acetylation after 8 hrs by Western blot analysis; type: cell-based; conditions: HCT-116
T5 sequence (whole entry): T4 sequence (Q9UBN7 whole entry)

[21] = target: T2, Histone deacetylase 1; assay: Inhibition of human recombinant HDAC1 at 10 uM by fluorimetry

O=C(NC(CCCCCB(O)O)C(=O)Nc1cccc(-c2ccccc2)c1)c1cccnc1 (stereo unspecified)
IC50 [1]: 2 µM

O=C(CCCCCCB(O)O)Nc1cccc(Oc2ccccc2)c1
inhibition [2]: 1.8% | IC50 [1]: > 100 µM

O=C(N[C@H](CCCCCB(O)O)C(=O)Nc1cccc(-c2ccccc2)c1)c1ccccc1
IC50 [1]: 17 µM | IC50 [3]: > 100 µM | IC50 [4]: > 100 µM | IC50 [5]: > 100 µM | IC50 [6]: 24 µM

O=C(NC(CCCCCB(O)O)C(=O)Nc1cccc(-c2ccccc2)c1)c1cscn1 (stereo unspecified)
IC50 [1]: 4.7 µM

O=C(N[C@@H](CCCCCB(O)O)C(=O)Nc1cccc(-c2ccccc2)c1)c1cncs1
IC50 [1]: 0.92 µM | IC50 [3]: 2.2 µM | IC50 [4]: 0.53 µM | IC50 [5]: 6.6 µM | IC50 [6]: 0.11 µM | GI50 [7]: 3.5 µM | Ratio [8]: 3.8 | Ratio [9]: 1.6 | Ratio [10]: 6.6 | GI50 [11]: 6.5 µM | GI50 [12]: 9.1 µM | GI50 [13]: 0.73 µM | GI50 ([14]; Homo sapiens, DMS-114, 48 h): 2.4 µM | GI50 [15]: 1.3 µM | GI50 [16]: 2.2 µM | GI50 [17]: 3.2 µM | GI50 [18]: 6.7 µM | Activity [19]: Dose-dependent effect | Activity [20]: Dose-dependent effect

O=C(Nc1ccccc1)C(CCCCCB(O)O)C(=O)Nc1cccc(-c2ccccc2)c1 (stereo unspecified)
IC50 [1]: 30 µM

O=C(NC(CCCCCB(O)O)C(=O)Nc1cccc(-c2ccccc2)c1)c1ccccc1 (stereo unspecified)
IC50 [1]: 2 µM

O=C(CCCCCCB(O)O)Nc1ccccc1
inhibition [2]: 37% | IC50 [1]: > 100 µM

O=C(N[C@@H](CCCCCB(O)O)C(=O)Nc1cccc(-c2ccccc2)c1)c1ccccc1
IC50 [1]: 1.6 µM | IC50 [3]: > 10 µM | IC50 [4]: 3.6 µM | IC50 [5]: > 100 µM | IC50 [6]: 1.1 µM | inhibition [21]: 38% | GI50 [7]: 9.3 µM | Ratio [8]: 5.8 | Ratio [9]: < 0.93 | Ratio [10]: 2.6 | Activity [19]: Dose-dependent effect | Activity [20]: Dose-dependent effect

O=C(NC(CCCCCB(O)O)C(=O)Nc1cccc(-c2ccccc2)c1)OCc1ccccc1 (stereo unspecified)
IC50 [1]: 4.2 µM

O=C(NC(CCCCCB(O)O)C(=O)Nc1cccc(-c2ccccc2)c1)c1ccc2ccccc2n1 (stereo unspecified)
IC50 [1]: > 100 µM

O=C(CCCCCCB(O)O)Nc1ccc(Oc2ccccc2)cc1
inhibition [2]: 2.2% | IC50 [1]: > 100 µM

CC(C)(C)OC(=O)NC(CCCCCB(O)O)C(=O)Nc1cccc(-c2ccccc2)c1 (stereo unspecified)
inhibition [2]: 85% | IC50 [1]: 12 µM

CN(C)c1ccc(C(=O)NC(CCCCCB(O)O)C(=O)Nc2cccc(-c3ccccc3)c2)cc1 (stereo unspecified)
IC50 [1]: 13 µM

CC(C)(C)OC(=O)NC(CCCCCB(O)O)C(=O)Nc1cnc2ccccc2c1 (stereo unspecified)
inhibition [2]: 86% | IC50 [1]: 16 µM

O=C(CCCCCCB(O)O)Nc1cnc2ccccc2c1
inhibition [2]: 32% | IC50 [1]: > 100 µM

O=C(Nc1cccnc1)C(CCCCCB(O)O)C(=O)Nc1cccc(-c2ccccc2)c1 (stereo unspecified)
IC50 [1]: 51 µM

CC(C)(C)OC(=O)NC(CCCCCB(O)O)C(=O)Nc1ccc(Oc2ccccc2)cc1 (stereo unspecified)
inhibition [2]: 15% | IC50 [1]: > 100 µM

O=C(NC(CCCCCB(O)O)C(=O)Nc1cccc(-c2ccccc2)c1)c1cc2ccccc2[nH]1 (stereo unspecified)
IC50 [1]: 11 µM

O=C(N[C@@H](CCCCCB(O)O)C(=O)Nc1cccc(-c2ccccc2)c1)c1cccnc1
IC50 [1]: 1.4 µM | IC50 [3]: 2.8 µM | IC50 [4]: 0.83 µM | IC50 [5]: 23 µM | IC50 [6]: 0.32 µM | GI50 [7]: 5.5 µM | Ratio [8]: 3.9 | Ratio [9]: 2 | Ratio [10]: 6.6 | Activity [19]: Dose-dependent effect | Activity [20]: Dose-dependent effect

CC(C)(C)OC(=O)NC(CCCCCB(O)O)C(=O)Nc1nc2ccccc2s1 (stereo unspecified)
inhibition [2]: 78% | IC50 [1]: 23 µM

O=C(N[C@H](CCCCCB(O)O)C(=O)Nc1cccc(-c2ccccc2)c1)c1cccnc1
IC50 [1]: 15 µM | IC50 [3]: > 100 µM | IC50 [4]: 99 µM | IC50 [5]: > 100 µM | IC50 [6]: 14 µM

CC(C)(C)OC(=O)NC(CCCCCB(O)O)C(=O)Nc1ccccc1 (stereo unspecified)
inhibition [2]: 42% | IC50 [1]: > 100 µM

O=C(NC(CCCCCB(O)O)C(=O)Nc1cccc(-c2ccccc2)c1)c1cncs1 (stereo unspecified)
IC50 [1]: 1.4 µM

O=C(N[C@H](CCCCCB(O)O)C(=O)Nc1cccc(-c2ccccc2)c1)c1cncs1
IC50 [1]: 24 µM | IC50 [3]: > 100 µM | IC50 [4]: > 100 µM | IC50 [5]: > 100 µM | IC50 [6]: 5.6 µM | GI50 [7]: 21 µM | GI50 [11]: 20 µM | GI50 [12]: 13 µM | GI50 [13]: 16 µM | GI50 ([14]; Homo sapiens, DMS-114, 48 h): 17 µM | GI50 [15]: 19 µM | GI50 [16]: 19 µM | GI50 [17]: 19 µM | GI50 [18]: 18 µM

O=C(CCCCCCB(O)O)Nc1cccc(-c2ccccc2)c1
inhibition [2]: 40% | IC50 [1]: > 100 µM

O=C(CCCCCCC(=O)Nc1ccccc1)NO [VORINOSTAT]
GI50 [14]: 2.9 µM

CC(C)(C)OC(=O)NC(CCCCCB(O)O)C(=O)Nc1cccc(Oc2ccccc2)c1 (stereo unspecified)
inhibition [2]: 38% | IC50 [1]: > 100 µM

O=C(CCCCCCB(O)O)Nc1nc2ccccc2s1
inhibition [2]: 5.1% | IC50 [1]: > 100 µM
